# TbHK1 inh: blocks Trypanosoma brucei hexokinase 1 activity. recombinant TbHK1, G6PDH-coupled NADH A340. inhibition, % at 10 µM. 220,000 tested, 0.11% active;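 active = inhibition of 50% or more in the single-dose primary screen; inactive = inhibition below 50%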
# Hck Nef HTS: inhibitors of human Hck kinase activated by Nef. inhibition, % at 20 µM. Recombinant Hck-YEEI plus Nef, Z-Lyte FRET kinase assay. 220,000 tested, 0.68% active;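 active = Hck-Nef kinase inhibition above about 50%, limit read from the data; inactive = inhibition below that limit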;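 also: 0% = DMSO with Hck plus Nef and 100% = Hck alone without Nef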
# Runt-CBFb FRET: Runt domain-CBFb interaction inhibition; Q01196+Q13951; Cerulean-Runt/Venus-CBFb FRET ratio 530/480, 1 h; inhibition, % at 20 µM; 220,000 tested, 0.46% active; AID 1496;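 active = inhibition over about 50% at 20 µM in the single-dose screen, limit read from the data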;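 also: 0% = DMSO wells and 100% = excess unlabeled CBFb competitor control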
#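 Assay system: Cerulean-Runt domain / Medium: Tris 50 mM pH 7.5, KCl, K2SO4, 0.01% BSA / Timing: protein complex preformed 1 h, compound exposure 1 h, room temperature, dark / Measured by: FRET, excitation 422 nm, emission at 530 and 480 nm / Evaluation: loss of energy transfer signal / Control set: 5 µM unlabeled CBFb as full-inhibition high control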
# RanGTP-Impb inh: inhibitors of RanGTP-importin-beta interaction, primary screen, biochemical, FRET, CFP-Ran, YFP-importin-beta, homogeneous; inhibition, % (concentration not given with the values); cell-free CFP-Ran/YFP-importin-beta FRET ratio; AID 2216; 300,000 tested, 1.1% active;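 active = more than half of the replicate wells show a fall in the fluorescence ratio signal beyond about 16%, limit read from the data, passing the limit was not always enough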;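 also: 0% = DMSO wells and 100% = Ran loaded with GDP instead of GTP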
# Runt-SMMHC FRET: blocks binding of human RUNX1 Runt domain to CBFb-SMMHC. 220,000 tested, 0.74% active. Q01196+Q13951. inhibition, % at 20 µM. AID 1434. Cerulean-Runt/Venus-CBFb-SMMHC FRET ratio 530/480, 1 h;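 active = mean inhibition across duplicate retests at 20 µM reaching about 50%, limit read from the data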;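 also: 0% = DMSO wells and 100% = wells with excess untagged CBFb-SMMHC; inhibitors lower the FRET ratio by blocking Runt binding to CBFb-SMMHC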
# 14-3-3 Bad PPI: disrupts binding of bovine 14-3-3 zeta to phospho-Bad peptide; P63103; TR-FRET 14-3-3zeta/Dy647-pBad peptide displacement, 1 h; inhibition, % at 21.7 µM; 220,000 tested, 0.71% active; AID 781;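 active = inhibition above about 70%, limit read from the data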;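 also: 0% = full 14-3-3 plus peptide FRET controls and 100% = background without 14-3-3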
# Target sequence (P63103 whole entry, looked up): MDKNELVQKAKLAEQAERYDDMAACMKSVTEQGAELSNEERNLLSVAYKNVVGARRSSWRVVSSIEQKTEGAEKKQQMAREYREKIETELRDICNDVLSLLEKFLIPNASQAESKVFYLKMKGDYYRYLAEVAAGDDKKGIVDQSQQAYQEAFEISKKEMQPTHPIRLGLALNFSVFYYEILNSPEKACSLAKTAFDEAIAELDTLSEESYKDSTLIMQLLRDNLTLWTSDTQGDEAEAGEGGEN
# The depositor's hits bear a star; ? = inconclusive; · = no result given; [ ] = another dose, or the depositor's remark. A selection: hits, their analogues and other compounds. The true share with any hit is near 2.2%.
SMILES,TbHK1 inh,Hck Nef HTS,Runt-CBFb FRET,RanGTP-Impb inh,Runt-SMMHC FRET,14-3-3 Bad PPI
Cc1cccc(/C=N/c2sc3c(c2C(=O)OC(C)(C)C)CCN(C)C3)c1O,-9,0,31,?,14,-2
O=c1c(O)c(-c2ccc(O)c(O)c2)oc2cc(O)cc(O)c12,·,·,·,-8,·,·
CC(C)NC(=O)C(OC(=O)c1ccccc1)C(OC(=O)c1ccccc1)C(=O)O (stereo not given),-4,0,·,-2,2,70*
O=C(NCc1ccco1)c1cnn2c(C(F)(F)F)cc(-c3cccs3)nc12,3,1,36,?,52*,1
Cc1ccc2c(c1)CC1(CN2C)C(=O)OC2(CCCCC2)OC1=O,-5,8,-4,26*,-30,2
COC(=O)C1=CN(c2cccc(Cl)c2)C=C(C(=O)OC)C1c1cccc(OC)c1,·,·,·,-1,·,·
CC(Nc1nc(-c2ccc3c(c2)NC(=O)CO3)cs1)c1ccccc1 (stereo not given),-2,137*,0,-2,-1,-9
CC(C)c1ccc(/C=N/NC(=O)c2cc(-c3cccc([N+](=O)[O-])c3)n[nH]2)cc1,-9,3,-1,1,2,2
CCCc1cc(N2CCN(C(=O)c3ccco3)CC2)n2c(nc3ccccc32)c1C#N,-11,8,23,31*,65*,-1
C/C(C/C(C)=C1/SC(=S)NC1=O)=C1\SC(=S)NC1=O,-18,75*,37,·,20,37
COC(=O)C1=CN(CC2CCCO2)C=C(C(=O)OC)C1c1cc(OC)c(OC)c(OC)c1 (stereo not given),-11,45,37,3,93*,-19
O=c1oc2ccccc2cc1-c1nc2ccccc2o1,3,9,14,·,37,5
COc1ccccc1[C@@H]1C(c2cccc(Cl)c2)=NN(c2ccccc2)[C@H]1C(=O)N1CCOC1=O,-9,8,32,27*,73*,-10
COc1ccc(N2CSC3=C(C#N)C(c4cc(OC)c(OC)cc4OC)CC(=O)N3C2)c(OC)c1 (stereo not given),-18,-1,29,0,38,-1
S=C(NCc1ccco1)N1CCOCC1,-2,18,27,22*,-8,-4
C/C(=N\NC(=O)c1nnn(-c2nonc2N)c1C(C)C)c1cc(C)sc1C,·,·,·,97*,·,·
CCOC(=O)/C(C#N)=C(C)/C=C1\Sc2ccccc2N1CC,-3,3,-37,19*,-40,-1
Cc1c(C(N)=O)sc2ncn(CC(=O)N(C)C3CCCCC3)c(=O)c12,·,·,·,0,·,·
COc1ccc2nc(SCC(=O)NC(C)C)[nH]c2c1,2,0,0,4,0,80*
CCOC(=O)C1CCCN(CC(=O)c2c[nH]c3ccc(C)cc23)C1 (stereo not given),-9,16,-1,5,2,2
O=C(O)c1cccc(N/N=C/c2ccc(-c3ccccc3)cc2)c1,6,4,-10,2,-11,11
COCc1[nH][nH]c(=O)c1C=Nc1ccc(C(F)(F)F)cc1,-5,1,1,-2,0,-6
CCNC(=O)c1cc(S(=O)(=O)N(C)C)c(Cl)cc1Cl,1,10,0,1,1,88*
O=C(c1ccco1)N1CCN(Cc2nc(-c3cccs3)no2)CC1,-4,-1,2,-1,-5,-3
Cc1cccc(N2C(=O)C3C4C=CC(CC4)C3C2=O)c1 (stereo not given),·,·,·,-4,·,·
SMILES,TbHK1 inh,Hck Nef HTS,Runt-CBFb FRET,RanGTP-Impb inh,Runt-SMMHC FRET,14-3-3 Bad PPI
COc1ccc(/C(O)=C/c2nc3ccccc3n(-c3ccccc3)c2=O)cc1,-3,-24,-78,47*,10,·
Cc1ccccc1N1CCN(C(=S)c2ccc([N+](=O)[O-])cc2)CC1,5,9,35,26*,27,-8
O=C(NC1CCCCCC1)c1cc(=O)[nH]c2ccc(S(=O)(=O)N3CCOCC3)cc12,-14,-3,-3,6,5,0
N#C/C(=C\c1c(N2CCCCC2)nc2ccccn2c1=O)C(=O)NC1CCS(=O)(=O)C1 (stereo not given),22,8,4,80*,81*,-5
O=C(CCn1nnc2ccccc21)N1CCC(O)(c2cccc(F)c2)CC1,3,-5,0,-1,0,-11
Cc1ccc(S(=O)(=O)c2cc3c(=O)n4ccccc4nc3n(CCc3ccccc3)c2=N)cc1,·,·,·,64*,·,·
CCCCC(=O)Nc1ccccc1N1CCOCC1,-3,8,2,2,1,-5
CCOC(=O)C1(Cc2ccc(Cl)cc2)CCN(C(=O)c2cscn2)CC1,-5,16,-3,-5,-2,3
COc1cccc2c(=O)c3cccc(N)c3[nH]c12,-9,35,-59,127*,·,2
CSc1ccccc1OCc1cc(C(=O)NCCN2CCCc3ccccc32)no1,·,·,·,2,·,·
CCn1cc(C2C3=C(CC(C)(C)CC3=O)N(c3ccccc3)C3=C2C(=O)CC(C)(C)C3)c(C)n1,-10,8,23,?,82*,-5
Cc1cc(=O)oc2c(CN(CC(C)C)CC(C)C)c(O)ccc12,-38,63*,42,0,77*,2
COc1cccc(OCc2nn3c(=O)c(-c4ccccc4)nnc3s2)c1,·,·,·,7,·,·
c1ccc(C(CN2CCOCC2)c2ccccc2)cc1,-2,-1,0,2,1,84*
Cc1ccc(NC(=O)CCC(=O)N/N=C/c2ccc([N+](=O)[O-])o2)cc1C,-9,21,3,21*,0,-5
O=C(CP(=O)(c1ccccc1)c1ccccc1)N/N=C/c1cc(Br)cc(Br)c1O,2,4,31,21*,60,-2
CSc1ncccc1C(=O)OCC(=O)NC(C)C,-1,2,-1,8,-4,-6
CC(=O)c1cc2c(cc1N/C(=N/S(=O)(=O)c1ccc(C)cc1)c1ccc(Cl)cc1)OCO2,25,-2,-1,6,-2,-5
CCOC(=O)C1=C(C)OC(N)=C(C#N)C1c1cc(OC)c2c(c1)OCO2 (stereo not given),-4,3,-1,1,1,-1
C=CCSC1=N/C(=C\c2ccc3c(c2)OCO3)C(=O)S1,23,4,1,3,0,6
CCN(CC)Cc1nc2c(c(=O)[nH]1)C1(CCCCC1)Cc1ccccc1-2,-3,1,-2,30*,33,-10
COc1cc(/C=N/Nc2nnc3c(n2)[nH]c2ccccc23)ccc1O,-14,2,-2,3,1,83*[fluorescence artefact?]
O=[N+]([O-])c1ccccc1S(=O)(=O)N1CCN(c2ccc(F)cc2)CC1,·,·,·,6,·,·

# High-throughput results: PubChem, several laboratories
